Values after ≈ are worked out from the molar mass of the structure shown. One block for each compound: values may come before it.
How the values were obtained:
[1] = test system: Human immunodeficiency virus 1; assay: Antiviral activity against ENV pseudotyped CCR5-tropic HIV1 […] infected in human HeLa67 cells after 3 days by luciferase reporter gene assay; assay type: functional, organism-based; settings: Human immunodeficiency virus 1, HeLa67, 72 h
In short: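 Single-cycle infection with env-deleted, luciferase-reporter HIV-1 pseudotyped with the JRFL (CCR5) envelope, supplied by transfection; viral titers normalized by luminescence without compound. HeLa 67 cells were infected in the presence of compounds given as 3-fold serial dilutions made from 30 mM DMSO stocks.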

[2] = AUC in Sprague-Dawley rat at 5 mg/kg, po after 24 hrs; assay type: ADME, organism-based; design: time < 24 hr, dose 5 mg/kg, route oral; settings: in vivo
In short: (§1)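 Male Sprague-Dawley rats (300−350 g) with jugular vein and/or bile duct cannulas, n = 3 per route; dosed as a solution in PEG-400/ethanol (90/10). The iv dose was 1 mg/kg given as a 0.5 min bolus, with jugular blood sampled from 2 to 1440 min. The po dose was 5 mg/kg after an overnight fast, sampled from 15 to 1440 min. Plasma was taken from EDTA blood.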

[3] = Protein binding in human plasma; assay type: ADME, cell-free; settings: read-out: PPB (converted)
[4] = AUC in cynomolgus monkey at 5 mg/kg, po administered via gavage; assay type: ADME, organism-based, Macaca fascicularis; settings: in vivo
In short: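 Crossover study in three male cynomolgus monkeys (10 ± 0.8 kg) with a one-week washout between routes; dosed in PEG-400/ethanol (90/10) with pH adjusted by 0.1 N NaOH. After an overnight fast, 5 mg/kg was given by oral gavage. Serial blood was drawn before dosing and at 15–1440 min.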

[5] = test system: Human immunodeficiency virus 1; assay: Antiviral activity against HIV1 infected in patients assessed as reduction in plasma viral load by measuring log10 viral copies at 1800 mg, bid measured at day 8; assay type: functional
[6] = test system: Human immunodeficiency virus 1; assay: Antiviral activity against HIV1 infected in patients assessed as reduction in maxmum viral RNA by measuring log10 viral copies at 1800 mg, bid measured at day 8; assay type: functional
MT2 = assay: Cytotoxicity against human MT2 cells assessed as decrease in cell viability after 3 days […]; assay type: functional; settings: MT2, 72 h
[7] = Half life in human liver microsomes; assay type: ADME, microsome
[8] = test system: Human immunodeficiency virus 1; assay: Antiviral activity against HIV1 infected in patients assessed as reduction in maxmum viral RNA by measuring log10 viral copies at 800 mg, bid measured at day 8; assay type: functional
[9] = target: Envelope glycoprotein gp160 (Human immunodeficiency virus 1) (UniProt Q6QLK5); assay: Binding affinity to HIV-1 JRFL gp120 assessed as half life for dissociation
[10] = AUC in beagle dog at 5 mg/kg, po; assay type: ADME, organism-based, Canis lupus familiaris; settings: in vivo
In short: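 Crossover study in three male beagle dogs (12 ± 0.4 kg) with a one-week washout between routes; dosed in PEG-400/ethanol (90/10) with pH adjusted by 0.1 N NaOH. After an overnight fast, 5 mg/kg was given by oral gavage. Serial blood was drawn before dosing and at 15–1440 min.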

[11] = test system: Human immunodeficiency virus 1; assay: Selectivity ratio of EC50 for ENV pseudotyped CCR5-tropic HIV1 […] in presence of 40%human serum to EC50 for ENV pseudotyped CCR5-tropic HIV1 […] in absence of 40%human serum; assay type: functional
In short: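 Single-cycle assay: env-deleted HIV-1 firefly-luciferase reporter virus pseudotyped by transfection with the JRFL (CCR5-tropic) envelope; HeLa 67 cells infected with compound (DMSO stocks, 3-fold serial dilutions). Luciferase read 3 days post-infection.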

[12] = test system: Human immunodeficiency virus 1; assay: Antiviral activity against HIV1 infected in patients assessed as reduction in plasma viral load by measuring log10 viral copies at 800 mg, bid measured at day 8 (reference value: 0.02 log10 copies/ml); assay type: functional
[13] = target: Envelope glycoprotein gp160 (Human immunodeficiency virus 1, UniProt Q6QLK5); assay: Inhibition of [3H]BMS-488043 binding to HIV-1 JRFL gp120 after 1 hr by scintillation counting method
[14] = target: T1, Alkaline phosphatase, placental type (Homo sapiens, UniProt P05187); assay: Prodrug activation assessed as human placental alkaline phosphatase mediated BMS-626529 formation; settings: isolated protein
Canis familiaris [15] = assay: Toxicity in beagle dog assessed as rapid emesis at 250 mg/kg, po qd; assay type: organism-based, Canis lupus familiaris; settings: in vivo
[16] = Prodrug activation in Sprague-Dawley rat plasma assessed as BMS-626529 formation at 200 mg/kg, po after 3 hrs; assay type: organism-based; settings: in vivo
In short: (§2)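 Rats were dosed orally with parent (solution in PEG-400/EtOH/0.1 N NaOH at ≤25 mg/kg; suspension at 200 mg/kg) or with prodrug as an aqueous solution. Plasma AUC of the parent drug was compared between the two.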

[17] = Stability of the compound in solid state at 37 degC after 24 hrs; assay type: physicochemical
In short: (§3)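 Aqueous solubility was measured across pH 1.5–8.2 at room temperature. Solution stability under acidic and neutral conditions, and solid-state stability, were followed for at least 24 h at 37 °C.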

[18] = Prodrug activation in Sprague-Dawley rat plasma assessed as BMS-626529 formation at <= 25 mg/kg, po after 3 hrs; assay type: organism-based; settings: in vivo; in short: as §2
[19] = Stability of the compound under neutral condition at 37 degC after 24 hrs; assay type: physicochemical; in short: as §3
[20] = Stability of the compound under acidic condition at 37 degC after 24 hrs; assay type: physicochemical; in short: as §3
Homo sapiens = assay: Prodrug activation in normal healthy human assessed as BMS-626529 formation at 100 to 1000 mg dosed as standard capsule formulation; assay type: organism-based; settings: in vivo, po
In short: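 Single ascending dose phase 1 trial in normal healthy volunteers: prodrug given as a standard capsule at 100, 200, 400, 600, 800 and 1000 mg. Plasma exposure of the parent drug was measured.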

[21] = target: T1, Alkaline phosphatase, placental type; assay: Prodrug activation in human hepatocytes assessed as BMS-626529 formation; assay type: cell-based
[22] = Aqueous solubility of the compound at pH 1.5 to 8.2; assay type: physicochemical; settings: buffer; in short: as §3
[23] = Prodrug activation in beagle dog plasma assessed as BMS-626529 formation 46 mg/kg, po bid; assay type: organism-based, Canis lupus familiaris; settings: in vivo
[24] = Prodrug activation in beagle dog plasma assessed as BMS-626529 formation 125 mg/kg, po bid; assay type: organism-based, Canis lupus familiaris; settings: in vivo
Cynomolgus monkey = assay: Oral bioavailability in cynomolgus monkey assessed as BMS-626529 formation at 5 mg/kg administered via gavage; assay type: ADME, organism-based, Macaca fascicularis; settings: in vivo
[25] = Drug uptake in Sprague-Dawley rat plasma assessed as BMS-626529 level at <= 25 mg/kg, po after 3 hrs; assay type: ADME, organism-based; settings: in vivo; in short: as §2
[26] = Aqueous solubility of the compound at pH 1; assay type: physicochemical; settings: buffer
In short: (§4)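 Crystalline solid sample; aqueous solubility measured in buffers at the stated pH.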

Rattus norvegicus = assay: Oral bioavailability in Sprague-Dawley rat assessed as BMS-626529 formation at 5 mg/kg; assay type: ADME, organism-based; settings: in vivo
Canis familiaris [27] = assay: Oral bioavailability in beagle dog assessed as BMS-626529 formation at 5 mg/kg; assay type: ADME, organism-based, Canis lupus familiaris; settings: in vivo
[28] = Drug uptake in Sprague-Dawley rat plasma assessed as BMS-626529 level at 200 mg/kg, po after 3 hrs; assay type: ADME, organism-based; settings: in vivo
[29] = Permeability in human Caco2 cells; assay type: ADME, cell-based; settings: Caco-2, read-out: permeability
[30] = test system: Human immunodeficiency virus 1; assay: Antiviral activity against recombinant pseudotyped HIV1 subtype C infected in human U87 cells expressing CD4/CCR5/CXCR4 by luciferase reporter gene assay; assay type: functional, organism-based; settings: Human immunodeficiency virus 1, subtype C, U-87 MG
[31] = test system: Human immunodeficiency virus 1; assay: Antiviral activity against recombinant pseudotyped HIV1 subtype B infected in human U87 cells expressing CD4/CCR5/CXCR4 by luciferase reporter gene assay; assay type: functional, organism-based; settings: Human immunodeficiency virus 1, subtype B, U-87 MG
[32] = test system: Human immunodeficiency virus 1; assay: Antiviral activity against recombinant pseudotyped HIV1 subtype A infected in human U87 cells expressing CD4/CCR5/CXCR4 by luciferase reporter gene assay; assay type: functional, organism-based; settings: Human immunodeficiency virus 1, subtype A, U-87 MG
[33] = Aqueous solubility of the compound at pH 10; assay type: physicochemical; settings: buffer; in short: as §4
[34] = Metabolic stability in rat liver microsomes assessed as parent compound remaining after 10 mins; assay type: ADME, microsome; settings: read-out: Stability
In short: (§5)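 Compound at 3 μM was incubated with human or rat liver microsomes, and the percentage of parent compound remaining was measured after 10 min.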

[35] = Metabolic stability in human liver microsomes assessed as parent compound remaining after 10 mins; assay type: ADME, microsome; settings: read-out: Stability; in short: as §5
[36] = Half life in Sprague-Dawley rat at 1 mg/kg, iv; assay type: ADME, organism-based; settings: in vivo
[37] = Volume of distribution at steady state in Sprague-Dawley rat at 1 mg/kg, iv; assay type: ADME, organism-based; settings: in vivo, read-out: Vdss; in short: as §1
[38] = Oral bioavailability in Sprague-Dawley rat at 5 mg/kg; assay type: ADME, organism-based; settings: in vivo; in short: as §1
Cytochrome P450 3A4 = Cytochrome P450 3A4 (Homo sapiens, UniProt P08684); assay: Inhibition of CYP3A4 (unknown origin); assay type: ADME
Sequence of Cytochrome P450 3A4 (P08684 whole entry): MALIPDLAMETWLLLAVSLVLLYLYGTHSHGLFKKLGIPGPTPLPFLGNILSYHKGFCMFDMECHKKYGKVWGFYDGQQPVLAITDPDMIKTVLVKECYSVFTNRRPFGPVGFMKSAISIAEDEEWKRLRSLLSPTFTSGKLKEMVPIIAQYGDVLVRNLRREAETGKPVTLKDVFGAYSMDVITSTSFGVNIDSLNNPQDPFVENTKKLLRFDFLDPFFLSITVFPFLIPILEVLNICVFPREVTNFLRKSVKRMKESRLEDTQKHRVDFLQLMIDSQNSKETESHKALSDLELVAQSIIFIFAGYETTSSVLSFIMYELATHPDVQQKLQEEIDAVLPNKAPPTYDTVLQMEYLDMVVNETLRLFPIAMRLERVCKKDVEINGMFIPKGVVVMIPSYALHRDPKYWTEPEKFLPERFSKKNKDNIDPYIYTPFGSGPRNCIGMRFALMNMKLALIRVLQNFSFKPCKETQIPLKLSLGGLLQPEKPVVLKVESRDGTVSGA

Sequence of Envelope glycoprotein gp160 (Human immunodeficiency virus 1) (Q6QLK5 1-814): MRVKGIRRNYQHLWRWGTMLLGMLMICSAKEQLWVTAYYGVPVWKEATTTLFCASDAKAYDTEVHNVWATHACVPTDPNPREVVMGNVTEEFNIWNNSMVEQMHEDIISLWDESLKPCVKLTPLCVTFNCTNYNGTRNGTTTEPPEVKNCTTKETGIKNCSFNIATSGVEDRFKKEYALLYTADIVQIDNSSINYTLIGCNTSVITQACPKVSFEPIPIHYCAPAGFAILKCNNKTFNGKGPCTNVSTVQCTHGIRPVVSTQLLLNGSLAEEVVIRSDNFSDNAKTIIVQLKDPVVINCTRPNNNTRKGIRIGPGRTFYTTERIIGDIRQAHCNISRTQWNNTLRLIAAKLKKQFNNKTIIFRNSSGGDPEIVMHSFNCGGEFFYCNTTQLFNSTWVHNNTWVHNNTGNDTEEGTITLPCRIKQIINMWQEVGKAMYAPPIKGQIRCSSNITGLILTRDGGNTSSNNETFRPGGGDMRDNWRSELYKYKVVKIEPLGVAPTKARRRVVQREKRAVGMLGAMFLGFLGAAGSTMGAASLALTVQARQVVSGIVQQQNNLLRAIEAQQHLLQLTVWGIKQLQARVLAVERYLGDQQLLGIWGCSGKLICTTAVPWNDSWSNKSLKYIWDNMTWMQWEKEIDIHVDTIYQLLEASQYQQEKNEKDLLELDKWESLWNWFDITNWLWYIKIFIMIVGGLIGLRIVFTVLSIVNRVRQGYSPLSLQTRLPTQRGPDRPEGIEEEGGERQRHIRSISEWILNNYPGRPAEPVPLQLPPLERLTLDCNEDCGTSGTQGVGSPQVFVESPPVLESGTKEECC
T1 sequence (P05187 whole entry): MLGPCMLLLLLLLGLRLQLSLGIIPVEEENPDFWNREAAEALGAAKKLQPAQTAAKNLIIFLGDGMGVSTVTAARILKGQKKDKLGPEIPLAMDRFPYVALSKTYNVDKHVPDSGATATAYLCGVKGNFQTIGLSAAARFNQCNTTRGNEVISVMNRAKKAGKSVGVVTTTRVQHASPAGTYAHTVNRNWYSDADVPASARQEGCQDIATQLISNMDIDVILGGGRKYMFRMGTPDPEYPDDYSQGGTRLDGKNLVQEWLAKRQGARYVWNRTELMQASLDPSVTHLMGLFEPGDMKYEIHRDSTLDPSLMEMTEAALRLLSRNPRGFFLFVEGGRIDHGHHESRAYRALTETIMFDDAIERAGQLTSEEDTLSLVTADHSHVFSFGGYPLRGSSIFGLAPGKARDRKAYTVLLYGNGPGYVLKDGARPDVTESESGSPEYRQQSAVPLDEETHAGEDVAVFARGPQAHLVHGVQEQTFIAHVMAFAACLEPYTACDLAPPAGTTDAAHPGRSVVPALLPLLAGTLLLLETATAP
Sequence of Envelope glycoprotein gp160 (Q6QLK5 whole entry): as the sequence (Q6QLK5 1-814) above

EC50 [1]: 0.88 nM
AUC at 24 h [2]: 15 µM·h
fraction unbound [3]: 0.05
AUC [4]: 28 µM·h
half-life [7]: > 1.67 h
T1/2 [9]: 0.717 h
AUC [10]: 43 µM·h
Kd [13]: 19 nM
Compound: COc1ncc(OC)c2c(C(=O)C(=O)N3CCN(C(=O)c4ccccc4)CC3)c[nH]c12
log(activity) [5]: 0.96 /ml
log(activity) [6]: 1.32 /ml
CC50 (MT2): > 300000 nM
log(activity) [8]: 1.5 /ml
Ratio EC50 [11]: 1.9 - 3.7
log(activity) [12]: 0.72 /ml

Drug metabolism [14]: Metabolite_Detected
Drug metabolism [16]: Metabolite_Detected
Stability [17]: Stable
Drug metabolism [18]: Metabolite_Detected
Stability [19]: Stable
Stability [20]: Stable
Drug metabolism (Homo sapiens): Dose-dependent effect
Drug metabolism [21]: Metabolite_Detected
solubility [22]: > 11000 µg/mL
Drug metabolism [23]: Metabolite_Detected
Drug metabolism [24]: Metabolite_Detected
Compound: COc1cnc(-n2cnc(C)n2)c2c1c(C(=O)C(=O)N1CCN(C(=O)c3ccccc3)CC1)cn2COP(=O)(O)O.NC(CO)(CO)CO [FOSTEMSAVIR TROMETHAMINE]
Activity (Canis familiaris [15]): Toxic

AUC at 24 h [2]: 111 µM·h
bioavailability (Cynomolgus monkey): 80 to 122%
Drug uptake [25]: Active
solubility [26]: 50 µg/mL (≈ 106 µM)
bioavailability (Rattus norvegicus): 80 to 122%
bioavailability (Canis familiaris [27]): 80 to 122%
Drug uptake [28]: Active
Papp [29]: 18.2 ×10⁻⁶ cm/s
IC50 [30]: 7.09 nM
T1/2 [9]: 7.63 h
AUC [10]: 61 µM·h
IC50 [31]: 4.59 nM
IC50 [32]: 87.9 nM
solubility [33]: 70 µg/mL (≈ 148 µM)
Compound: COc1cnc(-n2cnc(C)n2)c2[nH]cc(C(=O)C(=O)N3CCN(C(=O)c4ccccc4)CC3)c12
CC50 (MT2): > 300000 nM

remaining at 10 min [34]: 97%
remaining at 10 min [35]: 83%
EC50 [1]: 0.09 nM
AUC at 24 h [2]: 48.7 µM·h
half-life [36]: 2.6 h
Vd [37]: 0.4 L/kg
Papp [29]: 14.6 ×10⁻⁶ cm/s
bioavailability [38]: 90%
IC50 (Cytochrome P450 3A4): 1000 nM
Compound: COc1cnc(-n2cncn2)c2[nH]cc(C(=O)C(=O)N3CCN(C(=O)c4ccccc4)CC3)c12
CC50 (MT2): > 300000 nM

Source: ChEMBL document CHEMBL4130629 (J Med Chem, 2018)
